Assay results reported in ChEMBL document CHEMBL4680269, “N-benzylpiperidinol derivatives as novel USP7 inhibitors: Structure-activity relationships and X-ray crystallographic studies” (Eur J Med Chem, 2020).
The source made the active and inactive calls. The calls are words filed in the database; no cut-off is given here.

Assays:
LNCaP = test: Antiproliferative activity against human LNCaP cells assessed as reduction in cell viability incubated for 6 days by cell-titer glo assay; format: functional, cell-based; details: 144 h
Summary of the method: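 LNCaP seeded at 2500 cells/well in 96-well plates, treated 24 h later with a range of compound concentrations for 6 days. Viability by CellTiter-Glo; IC50 from curve fitting.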

RS4-11 = test: Antiproliferative activity against human RS4-11 cells assessed as reduction in cell viability incubated for 3 days by cell-titer glo assay; format: functional, cell-based; details: RS4-11, 72 h
Summary of the method: (§1)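 Cells seeded in 96-well plates (RS4;11 5000 cells/well; HCT-116, Huh7, K562, NB4 2000 cells/well), dosed after 24 h with a range of compound concentrations for 3 days. Viability read by CellTiter-Glo luminescence; IC50 from curve fitting.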

Huh-7 = test: Antiproliferative activity against human HuH-7 cells assessed as reduction in cell viability incubated for 3 days by cell-titer glo assay; format: functional, cell-based; details: Huh-7, 72 h; summary of the method: as §1
[1] = molecular target: Ubiquitin carboxyl-terminal hydrolase isozyme L1 (Homo sapiens) (UniProt P09936); test: Inhibition of UCH-L1 (unknown origin) at 20 uM
NB-4 = test: Antiproliferative activity against human NB-4 cells assessed as reduction in cell viability incubated for 3 days by cell-titer glo assay; format: functional, cell-based; details: NB-4, 72 h; summary of the method: as §1
[2] = molecular target: T1, Ubiquitin carboxyl-terminal hydrolase 28 (Homo sapiens) (UniProt Q96RU2); test: Inhibition of USP28 (unknown origin) at 20 uM
T1 sequence (whole entry): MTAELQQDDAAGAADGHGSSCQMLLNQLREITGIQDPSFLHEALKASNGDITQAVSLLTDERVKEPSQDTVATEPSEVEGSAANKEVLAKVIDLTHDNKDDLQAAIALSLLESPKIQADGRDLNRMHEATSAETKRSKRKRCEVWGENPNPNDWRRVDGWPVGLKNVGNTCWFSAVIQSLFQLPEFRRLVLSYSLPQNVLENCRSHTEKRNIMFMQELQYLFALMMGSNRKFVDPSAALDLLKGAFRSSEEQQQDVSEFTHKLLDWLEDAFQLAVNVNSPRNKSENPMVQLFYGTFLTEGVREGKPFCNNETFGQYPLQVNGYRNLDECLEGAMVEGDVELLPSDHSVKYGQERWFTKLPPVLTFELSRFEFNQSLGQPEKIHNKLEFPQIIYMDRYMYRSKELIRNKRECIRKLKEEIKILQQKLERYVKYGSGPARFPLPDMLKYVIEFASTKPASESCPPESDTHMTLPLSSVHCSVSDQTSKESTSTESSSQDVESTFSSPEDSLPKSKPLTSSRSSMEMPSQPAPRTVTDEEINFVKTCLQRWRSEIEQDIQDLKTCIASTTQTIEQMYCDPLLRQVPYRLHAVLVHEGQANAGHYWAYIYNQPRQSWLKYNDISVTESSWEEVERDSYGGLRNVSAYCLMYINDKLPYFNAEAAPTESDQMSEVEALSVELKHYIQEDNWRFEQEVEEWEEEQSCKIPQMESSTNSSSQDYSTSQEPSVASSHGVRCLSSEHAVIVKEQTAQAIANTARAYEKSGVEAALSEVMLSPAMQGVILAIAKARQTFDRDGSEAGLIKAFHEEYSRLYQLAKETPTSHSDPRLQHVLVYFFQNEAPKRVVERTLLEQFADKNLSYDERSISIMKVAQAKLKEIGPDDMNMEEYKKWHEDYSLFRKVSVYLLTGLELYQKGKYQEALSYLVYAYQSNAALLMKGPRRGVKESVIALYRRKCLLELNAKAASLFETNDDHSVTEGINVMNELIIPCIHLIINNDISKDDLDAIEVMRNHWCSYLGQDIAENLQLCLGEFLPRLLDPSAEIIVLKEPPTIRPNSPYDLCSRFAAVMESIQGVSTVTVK

[3] = molecular target: T2, Ubiquitin carboxyl-terminal hydrolase 2 (Homo sapiens) (UniProt O75604); test: Inhibition of USP2 (unknown origin) at 20 uM
T2 sequence (whole entry): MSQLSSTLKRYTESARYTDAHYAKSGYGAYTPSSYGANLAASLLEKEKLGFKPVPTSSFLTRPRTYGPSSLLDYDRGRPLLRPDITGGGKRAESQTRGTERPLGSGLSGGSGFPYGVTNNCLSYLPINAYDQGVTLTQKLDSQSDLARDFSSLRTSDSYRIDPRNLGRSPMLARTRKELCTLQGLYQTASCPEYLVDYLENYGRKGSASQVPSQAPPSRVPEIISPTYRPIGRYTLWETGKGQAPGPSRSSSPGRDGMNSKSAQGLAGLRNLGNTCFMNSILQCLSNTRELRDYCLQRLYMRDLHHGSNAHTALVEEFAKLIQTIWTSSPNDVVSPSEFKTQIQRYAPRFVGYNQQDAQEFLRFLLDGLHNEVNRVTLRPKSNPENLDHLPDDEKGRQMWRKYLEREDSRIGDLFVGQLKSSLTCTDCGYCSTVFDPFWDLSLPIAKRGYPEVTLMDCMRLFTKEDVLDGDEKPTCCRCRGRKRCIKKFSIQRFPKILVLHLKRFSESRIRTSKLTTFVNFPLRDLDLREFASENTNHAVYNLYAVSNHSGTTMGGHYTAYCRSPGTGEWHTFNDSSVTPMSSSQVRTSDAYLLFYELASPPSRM

HCT-116 = test: Antiproliferative activity against human HCT-116 cells assessed as reduction in cell viability incubated for 3 days by cell-titer glo assay; format: functional, cell-based; details: HCT-116, 72 h; summary of the method: as §1
[4] = molecular target: Ubiquitin carboxyl-terminal hydrolase 11 (Homo sapiens) (UniProt P51784); test: Inhibition of USP11 (unknown origin) at 20 uM
[5] = molecular target: T3, Ubiquitin carboxyl-terminal hydrolase 25 (Homo sapiens) (UniProt Q9UHP3); test: Inhibition of USP25 (unknown origin) at 20 uM
T3 sequence (whole entry): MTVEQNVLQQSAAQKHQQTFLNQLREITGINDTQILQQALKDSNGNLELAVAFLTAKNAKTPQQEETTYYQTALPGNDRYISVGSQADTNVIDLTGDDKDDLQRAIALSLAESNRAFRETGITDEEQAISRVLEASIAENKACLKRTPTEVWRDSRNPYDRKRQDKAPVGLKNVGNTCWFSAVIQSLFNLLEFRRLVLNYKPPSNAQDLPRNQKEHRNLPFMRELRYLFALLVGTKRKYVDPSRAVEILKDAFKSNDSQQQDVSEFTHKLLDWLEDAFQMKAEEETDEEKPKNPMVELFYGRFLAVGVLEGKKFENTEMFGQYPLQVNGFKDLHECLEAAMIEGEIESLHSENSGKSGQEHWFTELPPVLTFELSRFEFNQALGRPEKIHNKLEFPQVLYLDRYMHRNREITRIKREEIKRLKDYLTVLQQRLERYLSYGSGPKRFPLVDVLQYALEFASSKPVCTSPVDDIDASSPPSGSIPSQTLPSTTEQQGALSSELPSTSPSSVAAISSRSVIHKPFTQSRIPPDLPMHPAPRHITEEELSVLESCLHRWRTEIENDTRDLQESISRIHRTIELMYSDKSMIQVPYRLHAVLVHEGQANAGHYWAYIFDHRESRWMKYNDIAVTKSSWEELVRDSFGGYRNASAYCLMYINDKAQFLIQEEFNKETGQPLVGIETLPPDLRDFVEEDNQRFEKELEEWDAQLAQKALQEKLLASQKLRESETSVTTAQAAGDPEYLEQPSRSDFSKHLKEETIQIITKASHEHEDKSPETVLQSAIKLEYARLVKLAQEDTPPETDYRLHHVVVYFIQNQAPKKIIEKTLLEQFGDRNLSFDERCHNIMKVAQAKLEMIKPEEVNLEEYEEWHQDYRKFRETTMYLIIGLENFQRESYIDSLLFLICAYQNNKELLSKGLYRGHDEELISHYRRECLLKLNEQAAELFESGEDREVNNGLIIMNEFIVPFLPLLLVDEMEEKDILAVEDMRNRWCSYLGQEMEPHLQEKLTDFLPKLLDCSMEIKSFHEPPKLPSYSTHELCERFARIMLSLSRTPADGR

[6] = molecular target: T4, Ubiquitin carboxyl-terminal hydrolase isozyme L5 (Homo sapiens) (UniProt Q9Y5K5); test: Inhibition of UCH-L5 (unknown origin) at 20 uM
T4 sequence (whole entry): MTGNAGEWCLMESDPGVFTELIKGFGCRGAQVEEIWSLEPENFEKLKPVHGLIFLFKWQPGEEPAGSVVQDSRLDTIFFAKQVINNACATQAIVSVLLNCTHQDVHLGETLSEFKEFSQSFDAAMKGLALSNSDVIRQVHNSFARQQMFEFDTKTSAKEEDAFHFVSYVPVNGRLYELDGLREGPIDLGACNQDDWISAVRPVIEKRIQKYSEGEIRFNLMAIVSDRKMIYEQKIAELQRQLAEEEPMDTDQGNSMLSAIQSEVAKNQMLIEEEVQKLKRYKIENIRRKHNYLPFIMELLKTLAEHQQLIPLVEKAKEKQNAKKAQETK

[7] = Antiproliferative activity against human K562 cells assessed as reduction in cell viability incubated for 3 days by cell-titer glo assay; format: functional, cell-based; details: K562, 72 h; summary of the method: as §1

Chain of Ubiquitin carboxyl-terminal hydrolase 11 (Homo sapiens) (P51784 whole entry): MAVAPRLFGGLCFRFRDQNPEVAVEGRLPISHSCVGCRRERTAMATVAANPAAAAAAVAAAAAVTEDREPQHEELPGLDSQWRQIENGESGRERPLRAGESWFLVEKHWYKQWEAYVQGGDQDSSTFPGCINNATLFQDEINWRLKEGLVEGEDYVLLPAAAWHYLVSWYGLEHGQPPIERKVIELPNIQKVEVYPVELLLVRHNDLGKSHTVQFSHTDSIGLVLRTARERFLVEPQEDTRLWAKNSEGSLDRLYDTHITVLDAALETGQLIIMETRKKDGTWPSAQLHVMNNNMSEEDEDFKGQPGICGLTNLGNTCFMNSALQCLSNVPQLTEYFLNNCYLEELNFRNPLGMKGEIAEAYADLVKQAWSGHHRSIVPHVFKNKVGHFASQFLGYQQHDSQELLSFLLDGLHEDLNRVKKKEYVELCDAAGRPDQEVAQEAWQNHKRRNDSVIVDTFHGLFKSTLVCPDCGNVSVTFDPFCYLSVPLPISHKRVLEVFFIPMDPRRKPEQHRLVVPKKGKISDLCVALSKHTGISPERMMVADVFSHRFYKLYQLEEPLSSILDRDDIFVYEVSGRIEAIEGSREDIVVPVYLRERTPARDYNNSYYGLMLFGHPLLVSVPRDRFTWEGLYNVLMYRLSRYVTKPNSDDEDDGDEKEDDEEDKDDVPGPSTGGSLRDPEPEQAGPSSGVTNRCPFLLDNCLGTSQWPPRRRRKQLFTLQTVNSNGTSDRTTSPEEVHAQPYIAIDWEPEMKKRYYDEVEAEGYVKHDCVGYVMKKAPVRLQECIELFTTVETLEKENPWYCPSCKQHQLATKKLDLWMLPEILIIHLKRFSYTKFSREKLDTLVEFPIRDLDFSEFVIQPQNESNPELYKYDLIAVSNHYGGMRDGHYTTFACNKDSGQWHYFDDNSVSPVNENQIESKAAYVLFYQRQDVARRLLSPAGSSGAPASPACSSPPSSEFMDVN
Chain of Ubiquitin carboxyl-terminal hydrolase isozyme L1 (Homo sapiens) (P09936 whole entry, looked up): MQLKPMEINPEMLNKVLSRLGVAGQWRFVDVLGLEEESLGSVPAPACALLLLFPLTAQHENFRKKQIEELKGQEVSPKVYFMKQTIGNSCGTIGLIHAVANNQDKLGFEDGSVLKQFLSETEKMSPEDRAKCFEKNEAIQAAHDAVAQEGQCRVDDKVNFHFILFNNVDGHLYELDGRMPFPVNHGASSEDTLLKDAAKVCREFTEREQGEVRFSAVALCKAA

C[C@H](CC(=O)N1CCC(O)(Cn2cnc3c(-c4ccc(CN)cc4)n(C)nc3c2=O)CC1)c1ccccc1
IC50 (LNCaP): 0.0201 µM | IC50 (RS4-11): 0.0069 µM | IC50 (Huh-7): 10.7 µM | inhibition [1]: inactive | IC50 (NB-4): > 50 µM | inhibition [2]: inactive | inhibition [3]: inactive | IC50 (HCT-116): > 50 µM | inhibition [4]: inactive | inhibition [5]: inactive | inhibition [6]: inactive | IC50 [7]: 24.1 µM
